For 54 compounds, inhibition and CC50 results are on record in ChEMBL document CHEMBL4400536, “Design and synthesis of aminothiazole based Hepatitis B Virus (HBV) capsid inhibitors” (Eur J Med Chem, 2019).

In data set [1] the target is Core antigen (Hepatitis B virus) (UniProt Q03732). The experiment in a line: Inhibition of GFP-fused Hepatitis B Virus capsid expressed in HEK293T cells at 50 uM after 48 hrs relative to control. The class given is cell-based. Summed up: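 BiFC assay: HBc fused to Venus fragments VN (1–154) and VC (155–239) were co-transfected into 293T cells, then compounds were added. The dose series used 0, 0.5, 5 and 50 μM; SAR used 50 μM as percent inhibition. After 48 h, reconstituted fluorescence was read as mean fluorescent intensity on a plate reader, with fluorescence microscopy images.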
Core antigen (Hepatitis B virus), sequence (Q03732 as listed by the source): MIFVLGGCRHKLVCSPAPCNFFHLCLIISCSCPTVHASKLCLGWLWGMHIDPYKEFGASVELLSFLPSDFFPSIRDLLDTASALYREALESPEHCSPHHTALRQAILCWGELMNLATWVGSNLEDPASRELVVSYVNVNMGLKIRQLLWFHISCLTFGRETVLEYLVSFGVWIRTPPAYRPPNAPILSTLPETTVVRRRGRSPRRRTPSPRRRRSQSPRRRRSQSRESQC

Data set [2] in a line: Cytotoxicity against human HepG2.2.15 cells. The class given is cell-based, HepG2 2.2.15.

Activity calls are given as the source filed them. No cut-off for these calls is given here.

`O=C(Nc1ncc(C(Oc2ccc3cc(Br)ccc3c2)c2ccc(Cl)cc2)s1)c1ccccc1` (centres undefined) returned an inhibition in data set [1] of 58%.

For the compound `COCCc1ccc(OC(c2ccc(Cl)cc2)c2cnc(NC(=O)OC(C)(C)C)s2)cc1` (centres undefined), the inhibition entry in data set [1] is “inactive”. The same compound registered a CC50 in data set [2] greater than 50 µM.

`Cc1cc(Br)cc(OC(c2ccc(Cl)cc2)c2cnc(NC(=O)OC(C)(C)C)s2)c1` (centres undefined): the inhibition entry in data set [1] is “inactive”. Moreover, the CC50 in data set [2] was greater than 50 µM.

The compound `COc1ccc(C(=O)Nc2ncc(C(Sc3ccc4ccccc4c3)c3ccc(Cl)cc3)s2)cc1` (centres undefined) yielded an inhibition in data set [1] of 49%.

In the case of `N#Cc1cccc(C(=O)Nc2ncc(C(Oc3ccc4cc(Br)ccc4c3)c3ccc(Cl)cc3)s2)c1` (centres undefined), in data set [1], the inhibition amounted to 70%. For the same compound, the CC50 in data set [2] is greater than 50 µM.

Turning to `O=C(Nc1ncc(C(OCc2ccc(F)cc2F)c2ccccc2)s1)c1cccs1` (centres undefined), the inhibition in data set [1] turned out to be 26%.

Regarding `O=S(=O)(Nc1ncc(C(Oc2ccc3cc(Br)ccc3c2)c2ccc(Cl)cc2)s1)c1ccc2c(c1)CCO2` (centres undefined), the inhibition result in data set [1] was “inactive”. The same compound registered a CC50 in data set [2] greater than 50 µM.

`O=C(Nc1ncc(C(Oc2ccc3cc(Br)ccc3c2)c2ccc(Cl)cc2)s1)c1ccc(F)cc1` (centres undefined): the inhibition in data set [1] turned out to be 50%.

For the compound `CC(C)(C)C(=O)Nc1ncc(C(Oc2ccc3cc(Br)ccc3c2)c2ccc(Cl)cc2)s1` (centres undefined), the inhibition in data set [1] was determined as 47%.

Turning to `O=C(Nc1ncc(Cc2ccc(Br)cc2)s1)c1ccc2ccccc2c1`, in data set [1], the inhibition entry was “inactive”. This compound had a CC50 in data set [2] greater than 50 µM.

`O=C(Nc1ncc(C(Oc2ccc3cc(Br)ccc3c2)c2ccc(Cl)cc2)s1)c1cc(F)c(F)cc1F` (centres undefined) returned an inhibition in data set [1] of 44%.

Turning to `O=C(Nc1ncc(C(Oc2ccc3cc(Br)ccc3c2)c2ccc(Cl)cc2)s1)C1CC1` (centres undefined), the inhibition in data set [1] came to 67%.

As for `COc1ccc(C(=O)Nc2ncc(C(Oc3ccc4ccc(Br)cc4c3)c3ccc(S(C)(=O)=O)cc3)s2)cc1` (centres undefined), the inhibition result in data set [1] was “inactive”.

For `CC(C)(C)OC(=O)Nc1ncc(C(Oc2ccc(F)c(Cl)c2)c2ccc(Cl)cc2)s1` (centres undefined), the inhibition result in data set [1] is “inactive”. In data set [2], this compound came in with a CC50 greater than 50 µM.

On to `COc1ccc(C(=O)Nc2ncc(C(Oc3ccc4cc(Br)ccc4c3)c3ccc(C#N)cc3)s2)cc1` (centres undefined), for which the inhibition entry in data set [1] was “inactive”.

In the case of `CC(C)(C)OC(=O)Nc1ncc(C(Oc2ccc(OCc3ccccc3)cc2)c2ccc(Cl)cc2)s1` (centres undefined), in data set [1], the inhibition result was “inactive”. This compound returned a CC50 in data set [2] greater than 50 µM.

`O=S(=O)(Nc1ncc(C(Oc2ccc3cc(Br)ccc3c2)c2ccc(Cl)cc2)s1)c1ccc(Cl)nc1` (centres undefined): the inhibition in data set [1] came out at 30%.

Regarding `O=S(=O)(Nc1ncc(C(Oc2ccc3cc(Br)ccc3c2)c2ccc(Cl)cc2)s1)c1ccc2ccccc2c1` (centres undefined), in data set [1], the inhibition entry is “inactive”. For the same compound, the CC50 in data set [2] is greater than 50 µM.

On to `Cc1ccc(C(=O)Nc2ncc(C(Oc3ccc4cc(Br)ccc4c3)c3ccc(Cl)cc3)s2)cc1` (centres undefined), for which, in data set [1], the inhibition was 71%.

`Cc1ccc(C(=O)Nc2ncc(Cc3ccc(F)cc3)s2)cc1` registered an inhibition in data set [1] of 53%.

For the compound `CC(C)(C)OC(=O)Nc1ncc(C(Oc2ccc(Cc3ccccc3)cc2)c2ccc(Cl)cc2)s1` (centres undefined), in data set [1], the inhibition result is “inactive”. For the same compound, the CC50 in data set [2] is greater than 50 µM.

In data set [1], `COc1ccc(C(=O)Nc2ncc(C(Oc3ccc4cc(Br)ccc4c3)c3ccc(Br)cc3)s2)cc1` (centres undefined) displayed an inhibition of 78%. Further, the CC50 in data set [2] was greater than 50 µM.

The compound `COc1ccc(COC(c2ccccc2)c2cnc(NC(=O)c3cccs3)s2)cc1` (centres undefined) came in with an inhibition in data set [1] of 64%.

Compound `O=S(=O)(Nc1ncc(C(Oc2ccc3cc(Br)ccc3c2)c2ccc(Cl)cc2)s1)c1cccs1` (centres undefined) gave an inhibition in data set [1] of 44%.

`O=C(Nc1ncc(Cc2ccc(F)cc2)s1)c1ccc(Cl)cc1Cl`: the inhibition result in data set [1] was “inactive”. The CC50 in data set [2] is greater than 50 µM.

Compound `Clc1ccc(C(Oc2ccc3cc(Br)ccc3c2)c2cnc(NCC3CCCCC3)s2)cc1` (centres undefined) yielded an inhibition in data set [1] of 61%.

As for `COCCCNc1ncc(C(Oc2ccc3cc(Br)ccc3c2)c2ccc(Cl)cc2)s1` (centres undefined), in data set [1], the inhibition was found to be 38%.

Turning to `Cc1ccc(C)c(S(=O)(=O)Nc2ncc(C(Oc3ccc4cc(Br)ccc4c3)c3ccc(Cl)cc3)s2)c1` (centres undefined), the inhibition result in data set [1] was “inactive”. The 50% cytotoxic concentration (CC50) in data set [2] is greater than 50 µM.

In the case of `O=C(Nc1ncc(Cc2ccc(Cl)cc2)s1)c1ccc(F)cc1F`, in data set [1], the inhibition entry is “inactive”.

In turn, `Cc1noc(C)c1C(=O)Nc1ncc(C(Oc2ccc3cc(Br)ccc3c2)c2ccc(Cl)cc2)s1` (centres undefined) came in with an inhibition in data set [1] of 64%.

In data set [1], `Cc1ccc(COC(c2ccccc2)c2cnc(NC(=O)c3cccs3)s2)cc1` (centres undefined) came in with an inhibition of 64%.

On to `O=C(CCCCC(=O)Nc1ncc(Cc2ccc(F)cc2)s1)Nc1ncc(Cc2ccc(F)cc2)s1`, for which the inhibition entry in data set [1] was “inactive”. This compound also showed a CC50 in data set [2] greater than 50 µM.

Consider `COC(=O)CCCCNc1ncc(C(Oc2ccc3cc(Br)ccc3c2)c2ccc(Cl)cc2)s1` (centres undefined), for which the inhibition in data set [1] was found to be 40%.

`O=C(Nc1ncc(C(Oc2ccc3cc(Br)ccc3c2)c2ccc(Cl)cc2)s1)c1cccs1` (centres undefined) gave an inhibition in data set [1] of 47%.

For the compound `O=C(Nc1ncc(C(OCc2ccc(F)cc2Br)c2ccccc2)s1)c1cccs1` (centres undefined), the inhibition in data set [1] amounted to 27%.

Take `O=C(Nc1ncc(C(OCc2ccc3ccccc3c2)c2ccccc2)s1)c1cccs1` (centres undefined): the inhibition in data set [1] was 47%.

For the compound `CCCCC(CC)CNc1ncc(C(Oc2ccc3cc(Br)ccc3c2)c2ccc(Cl)cc2)s1` (centres undefined), the inhibition in data set [1] came to 55%.

The compound `O=S(=O)(Nc1ncc(C(Oc2ccc3cc(Br)ccc3c2)c2ccc(Cl)cc2)s1)c1cccc2nsnc12` (centres undefined) displayed an inhibition in data set [1] of 50%.

On to `O=C(Nc1ncc(C(OCc2ccc(Cl)cc2)c2ccccc2)s1)c1cccs1` (centres undefined), for which the inhibition in data set [1] turned out to be 59%.

`COc1ccc(Br)c(COC(c2ccccc2)c2cnc(NC(=O)c3cccs3)s2)c1` (centres undefined) gave an inhibition in data set [1] of 45%.

In data set [1], `O=C(Nc1ncc(C(Oc2ccc3cc(Br)ccc3c2)c2ccc(Cl)cc2)s1)C1CCOCC1` (centres undefined) gave an inhibition of 66%.

Regarding `O=C(Nc1ncc(Cc2ccc(F)cc2)s1)c1ccc(Br)cc1`, the inhibition result in data set [1] was “inactive”. In addition, the CC50 in data set [2] is greater than 50 µM.

As to `CCc1ccc(S(=O)(=O)Nc2ncc(C(Oc3ccc4cc(Br)ccc4c3)c3ccc(Cl)cc3)s2)cc1` (centres undefined), in data set [1], the inhibition entry is “inactive”. Further, the CC50 in data set [2] was greater than 50 µM.

Take `O=C(Nc1ncc(C(OCc2ccc(Br)cc2)c2ccccc2)s1)c1cccs1` (centres undefined): the inhibition in data set [1] was 64%.

The compound `O=S(=O)(Nc1ncc(C(Oc2ccc3cc(Br)ccc3c2)c2ccc(Cl)cc2)s1)c1ccc(Cl)cc1` (centres undefined) showed an inhibition in data set [1] of 50%.

Turning to `O=C(Nc1ncc(C(Oc2ccc3cc(Br)ccc3c2)c2ccc(Cl)cc2)s1)c1ccc(Cl)nc1` (centres undefined), in data set [1], the inhibition is 45%.

The compound `CC(=O)O[C@@H]1OC(C(=O)Nc2ncc(C(Oc3ccc4cc(Br)ccc4c3)c3ccc(Cl)cc3)s2)[C@@H](OC(C)=O)[C@@H](OC(C)=O)[C@H]1OC(C)=O` (some centres undefined) returned an inhibition in data set [1] of 40%.

For `CCOC(=O)CCCNc1ncc(C(Oc2ccc3cc(Br)ccc3c2)c2ccc(Cl)cc2)s1` (centres undefined), in data set [1], the inhibition is 35%.

`O=C(Nc1ncc(Cc2ccc(F)cc2)s1)c1ccccc1` came in with an inhibition in data set [1] of 60%.

In data set [1], `CCN(CC)C(=O)Nc1ncc(C(Oc2ccc3cc(Br)ccc3c2)c2ccc(Cl)cc2)s1` (centres undefined) gave an inhibition of 67%.

Turning to `O=C(Nc1ncc(C(Oc2ccc3cc(Br)ccc3c2)c2ccc(Cl)cc2)s1)c1ccc(F)cc1F` (centres undefined), in data set [1], the inhibition is 51%.

As for `O=C(Nc1ncc(C(Oc2ccc3cc(Br)ccc3c2)c2ccc(Cl)cc2)s1)C1CCCO1` (centres undefined), in data set [1], the inhibition turned out to be 35%.

In turn, `COCCNc1ncc(C(Oc2ccc3cc(Br)ccc3c2)c2ccc(Cl)cc2)s1` (centres undefined) displayed an inhibition in data set [1] of 37%.

On to `Clc1ccc(C(Oc2ccc3cc(Br)ccc3c2)c2cnc(NCC3CCOCC3)s2)cc1` (centres undefined), for which, in data set [1], the inhibition turned out to be 43%.
